ChEMBL document CHEMBL1671761, “Preclinical characterization of BI 201335, a C-terminal carboxylic acid inhibitor of the hepatitis C virus NS3-NS4A protease” (Antimicrob Agents Chemother, 2010)

Tests used:
Rattus norvegicus [1] = species: Rattus norvegicus; assay: Inhibition of rat 5-HT1 receptor at 10 uM
[2] = target: Angiotensin-converting enzyme (Homo sapiens) (UniProt P12821); assay: Inhibition of human ACE at 10 uM
[3] = target: Alpha-2A adrenergic receptor (Rattus norvegicus) (UniProt P22909); assay: Inhibition of rat adrenergic receptor Alpha-2 at 10 uM
Alpha-2A adrenergic receptor (Rattus norvegicus), sequence (P22909 whole entry): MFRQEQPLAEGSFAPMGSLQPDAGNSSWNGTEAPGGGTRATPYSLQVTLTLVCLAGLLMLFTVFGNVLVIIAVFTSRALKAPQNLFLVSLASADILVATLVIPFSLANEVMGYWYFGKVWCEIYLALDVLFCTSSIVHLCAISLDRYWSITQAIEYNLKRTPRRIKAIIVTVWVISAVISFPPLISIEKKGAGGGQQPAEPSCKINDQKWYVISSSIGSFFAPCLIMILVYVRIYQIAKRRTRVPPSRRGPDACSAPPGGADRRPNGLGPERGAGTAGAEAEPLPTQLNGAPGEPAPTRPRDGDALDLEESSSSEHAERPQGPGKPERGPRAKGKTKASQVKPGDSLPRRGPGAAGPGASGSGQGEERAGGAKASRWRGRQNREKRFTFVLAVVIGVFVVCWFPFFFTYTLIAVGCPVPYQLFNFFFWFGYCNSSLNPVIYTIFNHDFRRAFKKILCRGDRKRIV

Hepatitis C virus = assay: Inhibition of HCV 1b NS3/4A protease; set-up: species or system Hepatitis C virus subtype 1b; conditions: read-out: Ki(app)
Method in brief: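 Full-length NS3 coexpressed with the 54-residue NS4A, 0.5 nM (2.5 nM for genotype 1a). Substrate was 5 μM anthranilyl-DDIVPAbu[C(O)-O]AMY(3-NO2)TW-OH in 50 mM Tris pH 8.0, 0.25 M citrate, 0.01% dodecylmaltoside, 1 mM TCEP, 5% DMSO. Run at 23°C for 60-70 min, stopped with MES pH 5.8, read by product fluorescence. IC50 converted to apparent Ki via IC50=Ki(1+[S]/Km). Mean ± SD, ≥3 experiments.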

Huh-7 = assay: Cytotoxicity activity against human HuH7 cells by MTT assay; assay type: functional
Method in brief: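 MTT assay in proliferating Huh-7 cells exposed 72 h to serial inhibitor dilutions; formazan read at 570 nm. CC50 taken from percent inhibition.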

[4] = Cmax in dog at 5 mg/kg, po; assay type: ADME, organism-based, Canis lupus familiaris; set-up: dose 5 mg/kg, route oral; conditions: in vivo
Method in brief: (§1)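 Single oral dose of 5 mg/kg in 0.5% Methocel with 0.3% Tween 80 (10 ml/kg) to fasted male animals: Sprague-Dawley rats (275-300 g, overnight fast with 10% dextrose water), rhesus monkeys, beagle dogs. Rat blood from cannulated carotid at 0-8 h, pooled from 3 rats per time point; monkey/dog n=3. Plasma solid-phase extracted, LC-MS/MS at m/z 869.3; noncompartmental analysis.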

[5] = AUC in rat at 5 mg/kg, po; assay type: ADME, organism-based; set-up: dose 5 mg/kg, route oral; conditions: plasma; method in brief: as §1
[6] = AUC in monkey at 5 mg/kg, po; assay type: ADME, organism-based, Macaca mulatta; set-up: dose 5 mg/kg, route oral; conditions: rhesus monkey, plasma; method in brief: as §1
[7] = AUC in dog at 5 mg/kg, po; assay type: ADME, organism-based, Canis lupus familiaris; set-up: dose 5 mg/kg, route oral; conditions: plasma; method in brief: as §1
[8] = AUC (0 to infinity) in dog at 5 mg/kg, po; assay type: ADME, organism-based, Canis lupus familiaris; set-up: time infinity, dose 5 mg/kg, route oral; conditions: plasma; method in brief: as §1
[9] = target: Caspase-10 (Homo sapiens) (UniProt Q92851); assay: Inhibition of human recombinant caspase-10 expressed in Escherichia coli at 10 uM by fluorimetry
Caspase-10 (Homo sapiens), sequence (Q92851 220-415 limits assumed): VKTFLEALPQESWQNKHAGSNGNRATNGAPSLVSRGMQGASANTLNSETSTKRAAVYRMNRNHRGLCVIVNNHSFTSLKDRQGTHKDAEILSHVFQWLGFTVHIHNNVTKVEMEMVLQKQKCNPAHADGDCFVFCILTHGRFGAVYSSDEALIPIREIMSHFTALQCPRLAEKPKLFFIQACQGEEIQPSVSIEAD
Caspase-10 (Homo sapiens), sequence (Q92851 416-521 limits assumed): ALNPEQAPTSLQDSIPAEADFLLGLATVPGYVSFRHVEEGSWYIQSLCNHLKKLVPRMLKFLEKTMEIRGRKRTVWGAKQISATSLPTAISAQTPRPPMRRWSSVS

Homo sapiens [10] = species: Homo sapiens; assay: Inhibition of human chymotrypsin at 10 uM
[11] = target: 72 kDa type IV collagenase (Homo sapiens) (UniProt P08253); assay: Inhibition of human MMP-2 at 10 uM
[12] = target: Stromelysin-1 (Homo sapiens) (UniProt P08254); assay: Inhibition of human MMP-3 at 10 uM
Stromelysin-1 (Homo sapiens), sequence (P08254 100-477 limits assumed): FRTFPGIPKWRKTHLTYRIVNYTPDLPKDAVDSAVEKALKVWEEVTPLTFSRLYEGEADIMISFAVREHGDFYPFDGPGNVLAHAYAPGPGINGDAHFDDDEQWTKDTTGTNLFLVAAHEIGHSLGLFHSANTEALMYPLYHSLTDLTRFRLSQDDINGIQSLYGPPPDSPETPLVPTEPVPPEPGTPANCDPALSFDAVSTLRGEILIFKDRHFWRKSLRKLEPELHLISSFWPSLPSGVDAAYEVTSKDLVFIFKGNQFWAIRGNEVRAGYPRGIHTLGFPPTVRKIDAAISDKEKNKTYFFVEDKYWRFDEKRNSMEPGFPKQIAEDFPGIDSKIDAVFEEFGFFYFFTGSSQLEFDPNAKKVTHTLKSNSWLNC

[13] = target: Matrilysin (Homo sapiens) (UniProt P09237); assay: Inhibition of human MMP-7 at 10 uM
[14] = target: Neprilysin (Homo sapiens) (UniProt P08473); assay: Inhibition of human neutral endopeptidase at 10 uM
[15] = target: Tissue-type plasminogen activator (Homo sapiens) (UniProt P00750); assay: Inhibition of human tPA at 10 uM
Tissue-type plasminogen activator (Homo sapiens), sequence (P00750 36-562 limits assumed): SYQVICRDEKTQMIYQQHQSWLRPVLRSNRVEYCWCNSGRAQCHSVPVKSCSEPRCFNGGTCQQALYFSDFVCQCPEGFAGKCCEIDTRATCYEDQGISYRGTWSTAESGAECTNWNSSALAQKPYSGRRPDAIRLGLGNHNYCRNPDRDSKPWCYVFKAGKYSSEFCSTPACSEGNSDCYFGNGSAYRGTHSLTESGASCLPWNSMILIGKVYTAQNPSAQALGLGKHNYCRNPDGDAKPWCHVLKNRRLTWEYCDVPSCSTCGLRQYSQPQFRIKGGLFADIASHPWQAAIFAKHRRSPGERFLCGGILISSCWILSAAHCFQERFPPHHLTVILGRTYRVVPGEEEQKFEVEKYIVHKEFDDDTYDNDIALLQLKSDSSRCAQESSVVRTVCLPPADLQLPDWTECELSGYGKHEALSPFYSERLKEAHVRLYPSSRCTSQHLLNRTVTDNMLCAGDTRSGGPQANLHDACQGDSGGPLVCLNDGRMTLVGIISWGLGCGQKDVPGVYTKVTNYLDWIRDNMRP

[16] = target: Acetylcholinesterase (Homo sapiens) (UniProt P22303); assay: Inhibition of human acetylcholinesterase at 10 uM
Acetylcholinesterase (Homo sapiens), sequence (P22303 whole entry): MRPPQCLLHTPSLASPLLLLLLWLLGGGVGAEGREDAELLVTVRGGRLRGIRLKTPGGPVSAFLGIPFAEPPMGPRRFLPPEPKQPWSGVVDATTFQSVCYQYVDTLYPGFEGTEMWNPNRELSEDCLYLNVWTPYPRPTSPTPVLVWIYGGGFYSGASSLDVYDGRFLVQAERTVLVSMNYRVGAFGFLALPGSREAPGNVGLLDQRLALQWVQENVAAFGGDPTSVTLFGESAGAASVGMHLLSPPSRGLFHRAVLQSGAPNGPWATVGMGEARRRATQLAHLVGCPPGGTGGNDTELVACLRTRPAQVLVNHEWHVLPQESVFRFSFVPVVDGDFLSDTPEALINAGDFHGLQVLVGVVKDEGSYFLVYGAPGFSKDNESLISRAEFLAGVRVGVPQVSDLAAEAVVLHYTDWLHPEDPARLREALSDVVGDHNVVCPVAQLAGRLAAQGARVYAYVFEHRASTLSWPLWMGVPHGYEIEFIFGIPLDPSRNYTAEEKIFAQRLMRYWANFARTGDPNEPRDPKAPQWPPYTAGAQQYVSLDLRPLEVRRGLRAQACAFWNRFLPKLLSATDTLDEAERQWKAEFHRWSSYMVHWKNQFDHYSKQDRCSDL

[17] = target: D(3) dopamine receptor (Homo sapiens) (UniProt P35462); assay: Inhibition of human dopamine receptor 3 at 10 uM
D(3) dopamine receptor (Homo sapiens), sequence (P35462 whole entry): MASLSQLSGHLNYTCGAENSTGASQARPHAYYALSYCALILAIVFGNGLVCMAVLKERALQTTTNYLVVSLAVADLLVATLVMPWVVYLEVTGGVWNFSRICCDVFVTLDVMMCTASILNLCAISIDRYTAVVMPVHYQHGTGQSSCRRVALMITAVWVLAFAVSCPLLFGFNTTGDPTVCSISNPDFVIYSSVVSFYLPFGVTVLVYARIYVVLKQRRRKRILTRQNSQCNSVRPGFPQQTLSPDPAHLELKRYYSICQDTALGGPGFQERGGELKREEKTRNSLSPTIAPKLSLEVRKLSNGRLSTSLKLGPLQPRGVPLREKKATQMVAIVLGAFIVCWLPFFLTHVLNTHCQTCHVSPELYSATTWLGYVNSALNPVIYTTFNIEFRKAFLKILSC

[18] = target: D(1B) dopamine receptor (Homo sapiens) (UniProt P21918); assay: Inhibition of human dopamine receptor 5 at 10 uM
D(1B) dopamine receptor (Homo sapiens), sequence (P21918 whole entry): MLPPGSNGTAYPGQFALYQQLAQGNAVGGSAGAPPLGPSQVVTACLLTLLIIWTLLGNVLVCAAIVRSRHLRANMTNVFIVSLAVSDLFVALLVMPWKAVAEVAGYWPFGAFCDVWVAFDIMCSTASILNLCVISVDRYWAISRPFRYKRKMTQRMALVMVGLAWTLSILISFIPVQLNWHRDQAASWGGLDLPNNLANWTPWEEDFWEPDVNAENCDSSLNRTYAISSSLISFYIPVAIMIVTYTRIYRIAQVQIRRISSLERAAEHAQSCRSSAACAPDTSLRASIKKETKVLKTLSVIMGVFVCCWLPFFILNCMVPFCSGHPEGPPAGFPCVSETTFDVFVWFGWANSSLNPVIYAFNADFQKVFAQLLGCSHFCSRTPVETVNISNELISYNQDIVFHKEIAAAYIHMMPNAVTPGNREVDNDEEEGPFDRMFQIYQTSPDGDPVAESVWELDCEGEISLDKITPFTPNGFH

[19] = target: Inositol 1,4,5-trisphosphate-gated calcium channel ITPR1 (Rattus norvegicus) (UniProt P29994); assay: Inhibition of rat IP3 receptor at 10 uM
[20] = target: Histamine H2 receptor (Homo sapiens) (UniProt P25021); assay: Inhibition of human H2 receptor at 10 uM
Histamine H2 receptor (Homo sapiens), sequence (P25021 whole entry): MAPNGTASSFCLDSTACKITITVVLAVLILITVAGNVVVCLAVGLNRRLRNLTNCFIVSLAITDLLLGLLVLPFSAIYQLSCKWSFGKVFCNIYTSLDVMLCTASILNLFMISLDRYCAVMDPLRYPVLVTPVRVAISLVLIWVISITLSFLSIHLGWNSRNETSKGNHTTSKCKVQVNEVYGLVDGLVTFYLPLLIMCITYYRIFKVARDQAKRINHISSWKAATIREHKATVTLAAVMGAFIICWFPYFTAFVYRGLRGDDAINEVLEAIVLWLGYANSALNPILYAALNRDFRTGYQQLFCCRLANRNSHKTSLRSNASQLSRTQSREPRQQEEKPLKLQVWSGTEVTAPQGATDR

[21] = target: Small conductance calcium-activated potassium channel (Rattus norvegicus) (UniProt P70604+P70606+P70605); assay: Inhibition of rat Small conductance calcium-activated potassium channel at 10 uM; assay type: protein assay
Rattus norvegicus [22] = species: Rattus norvegicus; assay: Inhibition of rat 5-HT3 receptor at 10 uM
Cavia porcellus = species: Cavia porcellus; assay: Inhibition of guinea pig adenosine transporter at 10 uM
Homo sapiens [23] = species: Homo sapiens; assay: Inhibition of human dopamine receptor 4.7 at 10 uM
Homo sapiens [24] = species: Homo sapiens; assay: Inhibition of human endothelin-converting enzyme at 10 uM by cerep assay
Rattus norvegicus [25] = species: Rattus norvegicus; assay: Inhibition of rat GABA-A receptor, benzodiazepine central at 10 uM

Angiotensin-converting enzyme (Homo sapiens), sequence (P12821 whole entry): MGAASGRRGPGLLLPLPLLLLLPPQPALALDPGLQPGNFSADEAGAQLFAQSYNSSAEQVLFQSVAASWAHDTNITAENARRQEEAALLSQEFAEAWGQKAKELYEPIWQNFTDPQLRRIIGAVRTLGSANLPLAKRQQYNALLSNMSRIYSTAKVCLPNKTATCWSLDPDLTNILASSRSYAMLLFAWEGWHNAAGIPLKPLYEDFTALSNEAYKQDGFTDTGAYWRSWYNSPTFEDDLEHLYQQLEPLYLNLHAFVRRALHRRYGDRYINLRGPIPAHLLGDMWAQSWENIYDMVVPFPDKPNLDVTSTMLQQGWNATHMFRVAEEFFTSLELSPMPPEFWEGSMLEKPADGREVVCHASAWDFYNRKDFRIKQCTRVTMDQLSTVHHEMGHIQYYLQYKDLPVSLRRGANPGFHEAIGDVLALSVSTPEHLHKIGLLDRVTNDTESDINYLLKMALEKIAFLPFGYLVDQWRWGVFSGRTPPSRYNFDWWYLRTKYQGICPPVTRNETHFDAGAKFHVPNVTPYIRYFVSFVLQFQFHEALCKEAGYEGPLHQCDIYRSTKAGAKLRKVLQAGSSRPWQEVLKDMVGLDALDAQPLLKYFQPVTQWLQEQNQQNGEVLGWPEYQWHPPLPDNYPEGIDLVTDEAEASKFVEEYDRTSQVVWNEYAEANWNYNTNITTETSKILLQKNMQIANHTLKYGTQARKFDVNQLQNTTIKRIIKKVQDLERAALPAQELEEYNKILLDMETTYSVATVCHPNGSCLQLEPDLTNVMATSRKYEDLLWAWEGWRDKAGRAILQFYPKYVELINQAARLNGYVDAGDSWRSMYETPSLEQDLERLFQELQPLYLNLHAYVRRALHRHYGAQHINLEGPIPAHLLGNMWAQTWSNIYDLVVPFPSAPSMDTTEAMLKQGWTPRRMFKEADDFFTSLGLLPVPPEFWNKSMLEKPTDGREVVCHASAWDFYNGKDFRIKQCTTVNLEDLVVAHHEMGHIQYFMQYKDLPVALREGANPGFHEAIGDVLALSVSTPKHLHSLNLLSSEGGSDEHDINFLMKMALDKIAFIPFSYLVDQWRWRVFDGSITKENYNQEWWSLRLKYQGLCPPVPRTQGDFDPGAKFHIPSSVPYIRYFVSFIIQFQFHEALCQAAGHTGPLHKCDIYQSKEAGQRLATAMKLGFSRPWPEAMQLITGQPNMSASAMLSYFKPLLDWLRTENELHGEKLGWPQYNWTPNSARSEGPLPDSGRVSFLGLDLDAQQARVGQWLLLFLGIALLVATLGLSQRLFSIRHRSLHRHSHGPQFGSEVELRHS

**Q.** What does the source list for `C=C[C@@H]1C[C@]1(NC(=O)[C@@H]1C[C@@H](Oc2cc(-c3csc(NC(=O)C(C)C)n3)nc3c(Br)c(OC)ccc23)CN1C(=O)[C@@H](NC(=O)OC1CCCC1)C(C)(C)C)C(=O)O`?
**A.** inhibition (Rattus norvegicus [1]): 10%; inhibition [2]: 5%; inhibition [3]: 18%; Ki (Hepatitis C virus): 0.0028 µM; CC50 (Huh-7): 30 µM; Cmax [4]: 3.8 µM; AUC [5]: 1.55 µM·h; AUC [6]: 8.3 µM·h; AUC [7]: 13 µM·h; AUC(0-inf) [8]: 14 µM·h; inhibition [9]: 12%; inhibition (Homo sapiens [10]): 0%; inhibition [11]: 10%; inhibition [12]: 11%; inhibition [13]: 6%; inhibition [14]: 3%; inhibition [15]: 2%; inhibition [16]: 20%; inhibition [17]: 4%; inhibition [18]: 11%; inhibition [19]: 0%; inhibition [20]: 21%; inhibition [21]: 2%; inhibition (Rattus norvegicus [22]): 7%; inhibition (Cavia porcellus): 23%; inhibition (Homo sapiens [23]): 0%; inhibition (Homo sapiens [24]): 11%; inhibition (Rattus norvegicus [25]): 12%
